# Measured values published in ChEMBL document CHEMBL1212813, “alpha-Amino-3-hydroxy-5-methyl-4-isoxazolepropionic acid (AMPA) antagonists: from bench to bedside” (J Med Chem, 2010).
# Legend:
# [1] = tested on: Mus musculus; assay: Anticonvulsant activity in po dosed mouse assessed as inhibition of MES-induced tonic seizures; format: functional
# Procedure, shortened: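 Mice were dosed orally 2 h before maximal electroshock. The read-out was protection from tonic convulsions, and an ED50 was derived.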
# [2] = Displacement of [3H]AMPA from AMPA receptor in rat cortical membrane; format: cell membranes
# [3] = target: Glutamate NMDA receptor; assay: Inhibition of NMDA receptor glycine site from rat cortical membrane
# [4] = target: Glutamate NMDA receptor; assay: Inhibition of NMDA receptor glutamate site from rat cortical membrane
# [5] = Displacement of [3H]kainate from kainate receptor in rat cortical membrane; format: cell membranes
# [6] = tested on: Rattus norvegicus; assay: Neuroprotective effect against middle cerebral artery occlusion-induced focal cerebral ischemia in iv dosed spontaneously hypertensive rat brain after 1 to 5 hrs of occlusion; format: functional
# [7] = tested on: Rattus norvegicus; assay: Anticonvulsant activity in ip dosed rat assessed as inhibition of MES-induced tonic seizures; format: functional
# [8] = Antagonist activity at AMPA receptor in rat cortical membrane assessed as inhibition of AMPA-induced membrane current; format: functional, cell membranes
# [9] = tested on: Mus musculus; assay: Anticonvulsant activity in ip dosed DBA2 mouse assessed as inhibition of sound-induced clonic seizures; format: functional
# [10] = tested on: Rattus norvegicus; assay: Neuroprotective effect against middle cerebral artery occlusion-induced focal cerebral ischemia in iv dosed spontaneously hypertensive rat; format: functional
# [11] = species on record: Rattus norvegicus; assay: Selectivity ratio IC50 for rat AMPA receptor to IC50 rat kainate receptor
# [12] = tested on: Mus musculus; assay: Anticonvulsant activity in po dosed mouse assessed as inhibition of PTZ-induced seizures; format: functional
# [13] = species on record: Homo sapiens; assay: Antiepileptic activity in human patient assessed as reduction in refractory partial seizures; format: functional; design: scale not given: the % may be the effect or the level left
# [14] = Antagonist activity at AMPA receptor in rat cortical membrane assessed as inhibition of AMPA-induced calcium accumulation; format: functional, cell membranes
# [15] = species on record: Homo sapiens; assay: Toxicity in human assessed as dizziness; format: organism-based; settings: in vivo
# [16] = tested on: Meriones unguiculatus; assay: Neuroprotective activity against middle cerebral artery occlusion-induced focal cerebral ischemia in Mongolian gerbils assessed as reduction in infarct volume at 6 mg/kg, iv bid; format: functional; design: scale not given: the % may be the effect or the level left
# [17] = species on record: Meriones unguiculatus; assay: Neuroprotective activity against middle cerebral artery occlusion-induced focal cerebral ischemia in Mongolian gerbils assessed survival of hippocampal CA1 neurons; format: functional
# [18] = species on record: Homo sapiens; assay: Toxicity in human assessed as ataxia; format: organism-based; settings: in vivo
# [19] = species on record: Homo sapiens; assay: Toxicity in human assessed as sedation; format: organism-based; settings: in vivo
# [20] = species on record: Felis catus; assay: Neuroprotective activity against middle cerebral artery occlusion-induced focal cerebral ischemia in cat assessed as reduction in infarct volume in hemesphere; format: functional; design: scale not given: the % may be the effect or the level left
# [21] = target: Glutamate receptor ionotropic, kainate 1 (Homo sapiens) (UniProt P39086); assay: Binding affinity to GluR5
# [22] = tested on: Mus musculus; assay: Anticonvulsant activity in ip dosed mouse assessed as inhibition of MES-induced tonic seizures; format: functional
# [23] = target: Glutamate receptor ionotropic, kainate 3 (Homo sapiens, UniProt Q13003); assay: Binding affinity to GluR7
# [24] = species on record: Felis catus; assay: Neuroprotective activity against middle cerebral artery occlusion-induced focal cerebral ischemia in cat assessed as reduction in infarct volume in cortex; format: functional; design: scale not given: the % may be the effect or the level left
# [25] = species on record: Meriones unguiculatus; assay: Neuroprotective activity against middle cerebral artery occlusion-induced focal cerebral ischemia in Mongolian gerbils assessed as reduction in infarct volume in cortex; format: functional; design: scale not given: the % may be the effect or the level left
# [26] = species on record: Homo sapiens; assay: Toxicity in human assessed as occurance of systemic allodynia; format: organism-based; settings: in vivo
# [27] = species on record: Homo sapiens; assay: Toxicity in human assessed as hazy vision; format: organism-based; settings: in vivo
# [28] = species on record: Meriones unguiculatus; assay: Neuroprotective activity against middle cerebral artery occlusion-induced focal cerebral ischemia in Mongolian gerbils assessed as reduction in infarct volume in hemesphere; format: functional; design: scale not given: the % may be the effect or the level left
# [29] = target: T1, Glutamate receptor ionotropic, kainate 2 (Homo sapiens, UniProt Q13002); assay: Binding affinity to GluR6
# [30] = target: T1, Glutamate receptor ionotropic, kainate 2; settings: 10 uM
# [31] = tested on: Rattus norvegicus; assay: […] effect against middle cerebral artery occlusion-induced focal cerebral ischemia in spontaneously hypertensive rat assessed as reduction in infarct volume at 20 mg/kg, iv after 2 hrs of occlusion; format: functional; design: scale not given: the % may be the effect or the level left
# [32] = target: T2, Solute carrier family 22 member 6 (Homo sapiens, UniProt Q4U2R8); assay: Inhibition of human OAT1
# T2 sequence (Q4U2R8 whole entry): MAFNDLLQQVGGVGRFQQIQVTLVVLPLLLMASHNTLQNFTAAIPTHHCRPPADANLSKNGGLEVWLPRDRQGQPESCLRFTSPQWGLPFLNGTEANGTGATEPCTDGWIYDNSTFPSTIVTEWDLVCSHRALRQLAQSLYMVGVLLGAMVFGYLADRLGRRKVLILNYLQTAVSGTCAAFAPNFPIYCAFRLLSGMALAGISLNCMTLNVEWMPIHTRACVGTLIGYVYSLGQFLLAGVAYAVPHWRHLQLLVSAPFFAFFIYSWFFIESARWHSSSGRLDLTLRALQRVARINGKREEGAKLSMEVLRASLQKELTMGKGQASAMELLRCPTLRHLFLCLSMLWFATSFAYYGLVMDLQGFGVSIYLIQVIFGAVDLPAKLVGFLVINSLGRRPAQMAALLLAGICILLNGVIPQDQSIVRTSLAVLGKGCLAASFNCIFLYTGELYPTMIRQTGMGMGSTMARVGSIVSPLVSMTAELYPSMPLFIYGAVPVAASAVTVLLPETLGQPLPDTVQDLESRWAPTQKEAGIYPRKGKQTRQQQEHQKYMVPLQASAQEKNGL
# [33] = target: T3, Organic anion transporter 3 (Homo sapiens, UniProt Q8TCC7); assay: Inhibition of human OAT3
# T3 sequence (Q8TCC7 whole entry): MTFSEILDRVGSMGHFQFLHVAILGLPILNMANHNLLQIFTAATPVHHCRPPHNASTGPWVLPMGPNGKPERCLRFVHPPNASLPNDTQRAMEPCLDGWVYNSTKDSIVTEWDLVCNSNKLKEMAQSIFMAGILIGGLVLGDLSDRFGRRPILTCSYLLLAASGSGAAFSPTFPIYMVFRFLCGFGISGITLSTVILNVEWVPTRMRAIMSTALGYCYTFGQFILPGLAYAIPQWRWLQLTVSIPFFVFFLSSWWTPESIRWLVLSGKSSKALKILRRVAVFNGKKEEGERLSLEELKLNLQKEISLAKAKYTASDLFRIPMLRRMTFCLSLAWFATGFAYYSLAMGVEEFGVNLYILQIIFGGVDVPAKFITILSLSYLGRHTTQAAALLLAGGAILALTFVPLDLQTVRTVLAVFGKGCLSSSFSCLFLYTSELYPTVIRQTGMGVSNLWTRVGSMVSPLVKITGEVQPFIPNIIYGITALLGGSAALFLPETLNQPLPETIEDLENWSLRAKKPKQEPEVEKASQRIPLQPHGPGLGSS
# [34] = tested on: Rattus norvegicus; assay: Neuroprotective effect against middle cerebral artery occlusion-induced focal cerebral ischemia in spontaneously hypertensive rat at 20 mg/kg, iv after 3 hrs of occlusion; format: functional
# [35] = tested on: Rattus norvegicus; assay: Neuroprotective effect against middle cerebral artery occlusion-induced focal cerebral ischemia in spontaneously hypertensive rat at 20 mg/kg, iv after 2 hrs of occlusion; format: functional
# [36] = target: T4, Solute carrier family 22 member 11 (Homo sapiens, UniProt Q9NSA0); assay: Inhibition of human OAT4
# T4 sequence (Q9NSA0 whole entry): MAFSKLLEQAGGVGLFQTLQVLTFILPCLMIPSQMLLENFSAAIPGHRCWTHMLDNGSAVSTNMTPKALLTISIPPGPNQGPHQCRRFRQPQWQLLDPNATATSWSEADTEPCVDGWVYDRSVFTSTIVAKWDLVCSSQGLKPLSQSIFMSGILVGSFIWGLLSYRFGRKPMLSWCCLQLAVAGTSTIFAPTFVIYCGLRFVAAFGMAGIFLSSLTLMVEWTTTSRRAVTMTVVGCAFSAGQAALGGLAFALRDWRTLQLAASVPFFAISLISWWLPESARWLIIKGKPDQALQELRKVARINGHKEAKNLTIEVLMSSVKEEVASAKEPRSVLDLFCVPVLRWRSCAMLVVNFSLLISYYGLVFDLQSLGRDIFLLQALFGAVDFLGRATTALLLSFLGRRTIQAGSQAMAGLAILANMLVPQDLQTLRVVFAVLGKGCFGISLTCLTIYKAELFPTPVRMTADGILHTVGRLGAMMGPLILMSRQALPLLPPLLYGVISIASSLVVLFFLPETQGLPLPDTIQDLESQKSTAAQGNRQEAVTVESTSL
# T1 sequence (Q13002 whole entry): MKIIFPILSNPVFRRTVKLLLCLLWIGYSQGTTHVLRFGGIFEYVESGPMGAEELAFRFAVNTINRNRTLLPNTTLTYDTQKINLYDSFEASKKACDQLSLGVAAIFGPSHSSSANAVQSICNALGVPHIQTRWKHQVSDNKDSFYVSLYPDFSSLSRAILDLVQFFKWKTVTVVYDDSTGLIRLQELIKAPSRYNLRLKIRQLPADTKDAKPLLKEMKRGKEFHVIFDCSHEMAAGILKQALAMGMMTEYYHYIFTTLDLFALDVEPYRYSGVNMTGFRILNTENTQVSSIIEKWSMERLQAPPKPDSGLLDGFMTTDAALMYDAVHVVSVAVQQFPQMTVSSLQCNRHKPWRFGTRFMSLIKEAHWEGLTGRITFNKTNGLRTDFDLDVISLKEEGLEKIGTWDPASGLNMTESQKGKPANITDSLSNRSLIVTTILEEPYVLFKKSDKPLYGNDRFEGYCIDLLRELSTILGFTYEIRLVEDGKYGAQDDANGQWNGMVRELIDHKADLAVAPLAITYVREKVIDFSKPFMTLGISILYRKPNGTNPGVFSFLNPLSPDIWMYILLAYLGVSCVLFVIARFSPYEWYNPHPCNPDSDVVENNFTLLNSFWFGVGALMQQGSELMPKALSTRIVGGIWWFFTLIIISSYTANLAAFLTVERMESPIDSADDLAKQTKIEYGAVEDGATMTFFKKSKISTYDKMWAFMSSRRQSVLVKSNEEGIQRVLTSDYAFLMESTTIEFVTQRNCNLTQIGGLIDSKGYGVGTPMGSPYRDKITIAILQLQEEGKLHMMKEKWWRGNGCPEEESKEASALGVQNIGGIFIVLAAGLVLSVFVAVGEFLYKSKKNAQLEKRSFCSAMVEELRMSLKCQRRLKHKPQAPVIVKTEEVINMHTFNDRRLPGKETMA
# Glutamate receptor ionotropic, kainate 3, sequence (Q13003 whole entry): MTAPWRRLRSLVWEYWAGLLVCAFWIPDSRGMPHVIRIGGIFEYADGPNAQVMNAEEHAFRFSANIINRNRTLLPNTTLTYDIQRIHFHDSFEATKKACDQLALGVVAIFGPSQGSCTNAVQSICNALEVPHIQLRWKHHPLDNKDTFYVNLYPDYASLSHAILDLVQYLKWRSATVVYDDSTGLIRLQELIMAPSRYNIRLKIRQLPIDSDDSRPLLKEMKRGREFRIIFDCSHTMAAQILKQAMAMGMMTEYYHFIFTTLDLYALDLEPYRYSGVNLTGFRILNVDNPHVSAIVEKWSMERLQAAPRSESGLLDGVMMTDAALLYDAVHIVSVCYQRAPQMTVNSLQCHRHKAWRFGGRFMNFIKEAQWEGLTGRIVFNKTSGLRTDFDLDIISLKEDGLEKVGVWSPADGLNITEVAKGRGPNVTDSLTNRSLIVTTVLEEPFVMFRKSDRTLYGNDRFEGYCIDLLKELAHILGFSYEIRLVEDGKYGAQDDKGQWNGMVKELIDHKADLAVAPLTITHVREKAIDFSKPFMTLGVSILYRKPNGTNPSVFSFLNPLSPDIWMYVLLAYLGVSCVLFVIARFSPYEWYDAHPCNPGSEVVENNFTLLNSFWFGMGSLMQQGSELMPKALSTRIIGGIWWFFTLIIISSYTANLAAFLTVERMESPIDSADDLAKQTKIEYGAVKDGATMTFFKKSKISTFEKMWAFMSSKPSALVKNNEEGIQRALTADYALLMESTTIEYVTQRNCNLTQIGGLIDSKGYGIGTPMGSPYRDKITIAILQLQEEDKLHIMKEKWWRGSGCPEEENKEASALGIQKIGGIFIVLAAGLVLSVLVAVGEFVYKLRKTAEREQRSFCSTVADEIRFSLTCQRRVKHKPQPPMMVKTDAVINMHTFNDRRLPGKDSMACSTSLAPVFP
# Glutamate receptor ionotropic, kainate 1 (Homo sapiens), sequence (P39086 whole entry): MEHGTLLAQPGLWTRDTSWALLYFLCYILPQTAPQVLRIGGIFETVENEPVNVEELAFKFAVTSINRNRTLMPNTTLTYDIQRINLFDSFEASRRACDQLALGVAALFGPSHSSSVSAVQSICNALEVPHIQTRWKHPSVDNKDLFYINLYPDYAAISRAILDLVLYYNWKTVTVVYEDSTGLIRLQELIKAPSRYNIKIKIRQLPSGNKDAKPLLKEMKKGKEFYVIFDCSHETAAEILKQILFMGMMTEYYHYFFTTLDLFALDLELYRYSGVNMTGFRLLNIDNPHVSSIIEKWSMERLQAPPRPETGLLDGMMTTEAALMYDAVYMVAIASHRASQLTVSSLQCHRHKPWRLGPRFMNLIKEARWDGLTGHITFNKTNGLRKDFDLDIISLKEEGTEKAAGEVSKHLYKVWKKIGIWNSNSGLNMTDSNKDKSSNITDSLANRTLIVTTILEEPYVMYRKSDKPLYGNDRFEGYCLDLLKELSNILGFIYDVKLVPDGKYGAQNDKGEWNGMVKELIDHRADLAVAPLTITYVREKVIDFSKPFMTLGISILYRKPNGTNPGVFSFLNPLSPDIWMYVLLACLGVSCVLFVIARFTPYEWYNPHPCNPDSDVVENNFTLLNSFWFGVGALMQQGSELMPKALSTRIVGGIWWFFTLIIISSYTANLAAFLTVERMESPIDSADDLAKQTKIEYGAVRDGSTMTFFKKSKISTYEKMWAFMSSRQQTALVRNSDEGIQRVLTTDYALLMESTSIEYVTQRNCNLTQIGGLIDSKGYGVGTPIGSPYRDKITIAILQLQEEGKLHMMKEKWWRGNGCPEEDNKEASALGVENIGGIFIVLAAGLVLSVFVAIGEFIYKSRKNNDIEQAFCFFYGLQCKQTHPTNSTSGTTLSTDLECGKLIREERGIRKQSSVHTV
structure (smiles),measurement,setting,value
Nc1ccncc1 [DALFAMPRIDINE],ED50,[1],8.4 mg/kg
O=c1[nH]c2cc([N+](=O)[O-])c([N+](=O)[O-])cc2[nH]c1=O [DNQX],IC50,[2],0.5 µM
same,IC50,[3],9.5 µM
same,IC50,[4],40 µM
same,IC50,[5],2 µM
O=c1[nH]c2cc(C(F)(F)F)c(N3CCOCC3)cc2n(CP(=O)(O)O)c1=O [FANAPANEL],IC50,[2],0.12 µM
same,Activity,[6],19%
same,IC50,[3],5.15 µM
same,IC50,[4],2.8 µM
same,ED50,[7],13 mg/kg
same,IC50,[5],2.5 µM
CN(C)CCOc1ccccc1-c1nc(-c2ccccc2)no1 [IRAMPANEL],IC50,[8],8.5 µM
same,ED50,[9],23.4 mg/kg
O=C(O)CCS [MERCAPTOPROPIONIC ACID],ED50,[1],17.1 mg/kg
NS(=O)(=O)c1cccc2c1c([N+](=O)[O-])cc1nc(O)c(O)nc12 [NBQX],IC50,[2],0.15 µM
same,IC50,[3],> 100 µM
same,IC50,[4],> 90 µM
same,Activity,[10],30%
same,Ratio IC50,[11],> 30
same,ED50,[9],27.8 mg/kg
same,IC50,[5],4.8 µM
CN1CCC[C@H]1c1cccnc1 [NICOTINE],ED50,[1],22.7 mg/kg
C1CCc2nnnn2CC1 [PENTYLENETETRAZOL],ED50,[1],16.8 mg/kg
N#Cc1ccccc1-c1cc(-c2ccccn2)cn(-c2ccccc2)c1=O [PERAMPANEL],ED50,[12],0.94 mg/kg
same,ED50,[1],1.6 mg/kg
same,ED50,[9],0.47 mg/kg
same,Activity,[13],40%
same,IC50,[14],0.093 µM
O=C1C[C@@H]2OCC=C3CN4CC[C@]56c7ccccc7N1[C@H]5[C@H]2[C@H]3C[C@H]46 [STRYCHNINE],ED50,[1],17.4 mg/kg
CC(=O)N1N=C(c2ccc(N)cc2)c2cc3c(cc2C[C@H]1C)OCO3 [TALAMPANEL],Activity,[15],52%
same,Activity,[16],47%
same,ED50,[1],8.6 mg/kg
same,Activity,[17],25%
same,Activity,[18],26%
O=C(O)[C@@H]1C[C@H]2C[C@@H](CCc3nn[nH]n3)CC[C@H]2CN1 [TEZAMPANEL ANHYDROUS],IC50,[2],1.3 µM
same,Ki,[2],0.68 µM
same,Activity,[19],15%
same,Activity,[20],18%
same,Kb,[21],0.2 µM
same,ED50,[22],2.9 mg/kg
same,Ki,[23],> 100 µM
same,Activity,[24],19%
same,Activity,[25],31%
same,Activity,[26],<= 58%
same,Activity,[27],20%
same,Activity,[28],25%
same,Ki,[29],> 100 µM
same,IC50,[5],28.1 µM
same,inhibition,[30],< 20%
O=c1[nH]c2cc(-n3ccnc3)c([N+](=O)[O-])cc2[nH]c1=O [YM-90K],Ki,[2],0.084 µM
same,Ki,[4],> 100 µM
same,Ki,[5],2.2 µM
O=C(O)Cn1c(=O)c(=O)[nH]c2cc([N+](=O)[O-])c(-n3ccnc3)cc21 [ZONAMPANEL],Ki,[2],0.096 µM
same,Activity,[31],55%
same,IC50,[32],3 µM
same,IC50,[3],> 100 µM
same,IC50,[4],> 100 µM
same,IC50,[33],6.6 µM
same,Activity,[34],35%
same,Activity,[35],45%
same,IC50,[5],4.6 µM
same,IC50,[36],300 µM
